This is an account of results in ChEMBL document CHEMBL3227938, “Quantitative structure-activity relationships for biguanides, carbamimidates, and bisbiguanides as inhibitors of Streptococcus mutans No. 6715” (J Med Chem, 1979).

A short description of series [1]: Octanol-phosphate buffer partition coefficient, log P of the compound at pH 11.5. Type of series: physicochemical. Put shortly: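 Compound partitioned between 0.05 M phosphate buffer (pH 11.5) and octanol, each pre-saturated with the other. Gentle shaking for 90 min at 25 ± 5 °C. Phase ratio and sample amount set so the buffer-layer absorbance fell between 0.2 and 0.9 (1-cm cell, buffer blank). Free-base P was corrected for degree of ionization using pKa.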

For series [2], the system named is Streptococcus mutans. Kind of series: Antimicrobial activity against Streptococcus mutans 6715 after 48 hrs by spectrophotometry. It is filed as functional. The method in brief:
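Trypticase soy broth with sucrose and the salt of the test agent dosed from ethanol, inoculated with a 24-h S. mutans 6715 culture. Incubated anaerobically at 37 °C. Growth measured spectrophotometrically at 48 h. Each dilution tested in sets of five tubes.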

For series [3], the system named is Streptococcus mutans. Kind of series: Antimicrobial activity against Streptococcus mutans 6715 after 24 hrs by spectrophotometry. Type of series: functional. The method in brief: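 Inoculated with a 24-h S. mutans 6715 culture and incubated anaerobically at 37 °C. Growth read spectrophotometrically. Dilution series run in sets of five tubes. MIC is the lowest drug level with readings above 60% T at 24 h. Repeat determinations agreed.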

Series [4] in a line: Dissociation constant, pKa of the compound in 3:1 water:ethanol at 1 x 10 '-3 M. It is filed as physicochemical. Put shortly: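 pKa measured in duplicate by potentiometric titration in 3:1 water–ethanol at 10⁻³. pH recorded after each titrant addition, and pKa calculated by the Albert–Serjeant method.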

For orientation: logD means lipophilicity at a set pH, counting ionised and neutral species. A low value points to lower lipophilicity. Compound `CCCCCC/N=C(N)/N=C(\N)Nc1ccc(Cl)cc1` showed a logD in series [1] of 3.13. Further, the “log(1/MIC)” value in the series with Streptococcus mutans [2] and with Streptococcus mutans [3] was 5 throughout.

The pKa is the pH at which an ionisable group is half protonated. Low values mean a stronger acid or weaker base, high ones a weaker acid or stronger base. Regarding `CNC(=N)NC(=N)Nc1ccc(Cl)cc1`, the pKa at 1000 µM in series [4] worked out at 10.6. In series [1], this compound registered a logD of 1.58. Also, the “log(1/MIC)” value with Streptococcus mutans [2] and with Streptococcus mutans [3] was 3 in each case.

The compound `CCNC(=N)NC(=N)Nc1ccc(Cl)cc1` yielded a pKa at 1000 µM in series [4] of 10.8. In addition, the logD in series [1] turned out to be 2.14. Besides, the “log(1/MIC)” value was determined as 3 with Streptococcus mutans [2] and 3.04 in the series with Streptococcus mutans [3].

`CCCNC(=N)NC(=N)Nc1ccc(Cl)cc1` showed a pKa at 1000 µM in series [4] of 10.8. The same compound had a logD in series [1] of 2.63. Besides, the figures for the “log(1/MIC)” value in the series on Streptococcus mutans [2] and in the series with Streptococcus mutans [3] were 3 and 3.04, respectively.

`CCCCNC(=N)NC(=N)Nc1ccc(Cl)cc1` came in with a pKa at 1000 µM in series [4] of 10.8. The same compound returned a logD in series [1] of 3.13. In addition, the “log(1/MIC)” value with Streptococcus mutans [2] and in the series on Streptococcus mutans [3] was 4 throughout.

In the case of `CCCCC(CC)CNC(=N)NC(=N)Nc1ccc(Cl)cc1` (stereo not drawn), the logD in series [1] is 4.93. Besides, the “log(1/MIC)” value in the series on Streptococcus mutans [2] and in the series with Streptococcus mutans [3] was 5.4 each time.

In series [1], `CCCCCCCCNC(=N)NC(=N)Nc1ccc(Cl)cc1` showed a logD of 5.13. In addition, the “log(1/MIC)” value in the series on Streptococcus mutans [2] and in the series with Streptococcus mutans [3] was 5.22 in each case.

For `CCCCCCCCCCNC(=N)NC(=N)Nc1ccc(Cl)cc1`, the logD in series [1] was 6.13. Further, the “log(1/MIC)” value is reported as 5 with Streptococcus mutans [2] and 5.1 with Streptococcus mutans [3].

`CCCCCCCCCCCCNC(=N)NC(=N)Nc1ccc(Cl)cc1` gave a logD in series [1] of 7.13. The “log(1/MIC)” value came out at 4.7 with Streptococcus mutans [2] and 5 in the series on Streptococcus mutans [3].

Compound `CCCCCCCCNC(=N)NC(=N)Nc1ccc(C)cc1` showed a pH-dependent lipophilicity (logD) in series [1] of 4.93. For the same compound, the “log(1/MIC)” value in the series with Streptococcus mutans [2] is listed as 5.3; in the series with Streptococcus mutans [3], 5.4.

With `CCCCC(CC)CNC(=N)NC(=N)Nc1ccc(C)cc1` (stereo not drawn), in series [1], the logD stood at 4.73. For the same compound, the “log(1/MIC)” value in the series with Streptococcus mutans [2] and with Streptococcus mutans [3] was 5.22 in each case.

`CCCCCCCCNC(=N)NC(=N)Nc1ccccc1` showed a logD in series [1] of 4.43. Besides, the figures for the “log(1/MIC)” value in the series with Streptococcus mutans [2] and in the series on Streptococcus mutans [3] were 5.04 and 5.22, respectively.

Regarding `CCCCCCCCCCNC(=N)NC(=N)Nc1ccccc1`, the logD in series [1] came out at 5.43. Moreover, the entries for the “log(1/MIC)” value in the series with Streptococcus mutans [2] and in the series on Streptococcus mutans [3] were 5.15 and 5.3, respectively.

In series [1], `CCCCCCNC(=N)NC(=N)Nc1cccc(C(F)(F)F)c1` yielded a logD of 4.31. Besides, the “log(1/MIC)” value with Streptococcus mutans [2] is reported as 4.96; in the series with Streptococcus mutans [3], 5.

Take `CCCCCCCCNC(=N)NC(=N)Nc1cccc(C(F)(F)F)c1`: the logD in series [1] came to 5.31. For the same compound, the “log(1/MIC)” value with Streptococcus mutans [2] and in the series with Streptococcus mutans [3] was 5.3 in each case.

As for `CCCCCCCCNC(=N)NC(=N)Nc1ccc(OC)cc1`, the logD in series [1] amounted to 4.41. For the same compound, the “log(1/MIC)” value with Streptococcus mutans [2] turned out to be 5; in the series on Streptococcus mutans [3], 5.22.

`CCOC(=N)NC(=N)Nc1ccc(Cl)cc1` registered a pKa at 1000 µM in series [4] of 9.36. The logD in series [1] was 2.32. Also, the “log(1/MIC)” value in the series with Streptococcus mutans [2] and in the series with Streptococcus mutans [3] was 3.7 each time.

In the case of `CC(C)OC(=N)NC(=N)Nc1ccc(Cl)cc1`, the pKa at 1000 µM in series [4] turned out to be 9.35. Moreover, the logD in series [1] was 2.64. Besides, the “log(1/MIC)” value in the series on Streptococcus mutans [2] and in the series on Streptococcus mutans [3] was 3.3 throughout.

Compound `CCCCOC(=N)NC(=N)Nc1ccc(Cl)cc1` returned a logD in series [1] of 3.32. Besides, the “log(1/MIC)” value is reported as 4 in the series with Streptococcus mutans [2] and 4.15 with Streptococcus mutans [3].

The compound `CCCCCCOC(=N)NC(=N)Nc1ccc(Cl)cc1` gave a logD in series [1] of 4.32. Besides, the entries for the “log(1/MIC)” value in the series on Streptococcus mutans [2] and with Streptococcus mutans [3] were 5 and 5.1, respectively.

As for `CCCCCCCCOC(=N)NC(=N)Nc1ccc(Cl)cc1`, in series [1], the pH-dependent lipophilicity (logD) came to 5.32. For the same compound, the entries for the “log(1/MIC)” value with Streptococcus mutans [2] and in the series with Streptococcus mutans [3] were 5.3 and 5.52, respectively.

In turn, `CCCCCCCCCCOC(=N)NC(=N)Nc1ccc(Cl)cc1` showed a logD in series [1] of 6.32. For the same compound, the “log(1/MIC)” value in the series with Streptococcus mutans [2] and with Streptococcus mutans [3] was 5.05 in each case.

Turning to `N=C(NCCCCCCNC(=N)NC(=N)Nc1cccc(C(F)(F)F)c1)NC(=N)Nc1cccc(C(F)(F)F)c1`, in series [1], the logD amounted to 5.12. Besides, the figures for the “log(1/MIC)” value in the series on Streptococcus mutans [2] and in the series with Streptococcus mutans [3] were 5.22 and 5.52, respectively.

Consider `N=C(NCCCCCCNC(=N)NC(=N)NC1CCCCC1)NC(=N)NC1CCCCC1`, for which, in series [1], the logD came to 4.46. Further, the “log(1/MIC)” value in the series with Streptococcus mutans [2] and in the series with Streptococcus mutans [3] was 5.4 throughout.

In series [1], `N=C(NCCCCCCNC(=N)NC(=N)NC12CC3CC(CC(C3)C1)C2)NC(=N)NC12CC3CC(CC(C3)C1)C2` had a logD of 6.04. Moreover, the “log(1/MIC)” value with Streptococcus mutans [2] and in the series with Streptococcus mutans [3] was 5 in each case.

For the compound `CSc1ccc(NC(=N)NC(=N)NCCCCCCNC(=N)NC(=N)Nc2ccc(SC)cc2)cc1`, in series [1], the logD was 4.58. The “log(1/MIC)” value in the series with Streptococcus mutans [2] and with Streptococcus mutans [3] was 5.4 each time.

`CCSc1ccc(NC(=N)NC(=N)NCCCCCCNC(=N)NC(=N)Nc2ccc(SCC)cc2)cc1` had a logD in series [1] of 5.58. Further, the “log(1/MIC)” value with Streptococcus mutans [2] and in the series with Streptococcus mutans [3] was 5.7 in each case.

For the compound `CCCCSc1ccc(NC(=N)NC(=N)NCCCCCCNC(=N)NC(=N)Nc2ccc(SCCCC)cc2)cc1`, the logD in series [1] turned out to be 7.58. Besides, the “log(1/MIC)” value in the series with Streptococcus mutans [2] was found to be 5.52; in the series on Streptococcus mutans [3] it was 5.7.

For the compound `CCCCCSc1ccc(NC(=N)NC(=N)NCCCCCCNC(=N)NC(=N)Nc2ccc(SCCCCC)cc2)cc1`, the logD in series [1] is 8.58. For the same compound, the “log(1/MIC)” value stood at 5.3 in the series with Streptococcus mutans [2] and 5.52 in the series with Streptococcus mutans [3].

In series [1], `CCCS(=O)(=O)c1ccc(NC(=N)NC(=N)NCCCCCCNC(=N)NC(=N)Nc2ccc(S(=O)(=O)CCC)cc2)cc1` had a logD of 2.1. Besides, the “log(1/MIC)” value with Streptococcus mutans [2] and in the series on Streptococcus mutans [3] was 3.7 each time.

For `CCCCS(=O)(=O)c1ccc(NC(=N)NC(=N)NCCCCCCNC(=N)NC(=N)Nc2ccc(S(=O)(=O)CCCC)cc2)cc1`, the logD in series [1] amounted to 3.1. In addition, the “log(1/MIC)” value turned out to be 4.52 in the series with Streptococcus mutans [2] and 4.7 with Streptococcus mutans [3].

`CCCCCS(=O)(=O)c1ccc(NC(=N)NC(=N)NCCCCCCNC(=N)NC(=N)Nc2ccc(S(=O)(=O)CCCCC)cc2)cc1` gave a logD in series [1] of 4.1. The “log(1/MIC)” value with Streptococcus mutans [2] is given as 5.4; in the series on Streptococcus mutans [3] it was 5.52.

In turn, `CCCCCCS(=O)(=O)c1ccc(NC(=N)NC(=N)NCCCCCCNC(=N)NC(=N)Nc2ccc(S(=O)(=O)CCCCCC)cc2)cc1` returned a logD in series [1] of 5.1. In addition, the “log(1/MIC)” value with Streptococcus mutans [2] and with Streptococcus mutans [3] was 5.4 in each case.

In series [1], `CCCSc1ccc(NC(=N)NC(=N)NCCCCCCNC(=N)NC(=N)Nc2ccc(SCCC)cc2)cc1` registered a logD of 6.58. For the same compound, the “log(1/MIC)” value in the series with Streptococcus mutans [2] is 5.22; with Streptococcus mutans [3] it was 5.3.

Take `CCCCC(CC)CNC(=N)NC(=N)NCCCCCCNC(=N)NC(=N)NCC(CC)CCCC` (stereo not drawn) [ALEXIDINE]: the logD in series [1] was found to be 7.04. Moreover, the “log(1/MIC)” value in the series on Streptococcus mutans [2] worked out at 5.1; with Streptococcus mutans [3], 5.15.

In series [4], `N=C(NCCCCCCNC(=N)NC(=N)Nc1ccc(Cl)cc1)NC(=N)Nc1ccc(Cl)cc1` [CHLORHEXIDINE] returned a pKa at 1000 µM of 10.8. The compound also came in with a logD in series [1] of 4.78. Also, the “log(1/MIC)” value in the series with Streptococcus mutans [2] was found to be 5.22; in the series on Streptococcus mutans [3] it was 5.3.

In turn, `CC(C)NC(=N)NC(=N)Nc1ccc(Cl)cc1` [PROGUANIL] gave a logD in series [1] of 2.43. Besides, the figures for the “log(1/MIC)” value with Streptococcus mutans [2] and in the series with Streptococcus mutans [3] were 3 and 3.04, respectively.
